In ChEMBL document CHEMBL4002575, “Progress in the development of β-lactams as N-Acylethanolamine Acid Amidase (NAAA) inhibitors: Synthesis and SAR study of new, potent N-O-substituted derivatives” (Eur J Med Chem, 2017):
Calls of active or inactive are those of the source. The calls are words filed in the database; no cut-off is given here.

Key:
[1] = target: T1, Acid ceramidase (Homo sapiens, UniProt Q13510); experiment: Inhibition of human acid ceramidase expressed in HEK293 cells using N-[(1S,2R)-2-hydroxy-1-(hydroxymethyl)-4-(2-oxochromen-7-yl)-oxybutyl]dodecanamide as substrate preincubated for 10 mins followed by substrate addition measured after 3 hrs by fluorescence assay; type: cell-based
T1 sequence (Q13510 whole entry): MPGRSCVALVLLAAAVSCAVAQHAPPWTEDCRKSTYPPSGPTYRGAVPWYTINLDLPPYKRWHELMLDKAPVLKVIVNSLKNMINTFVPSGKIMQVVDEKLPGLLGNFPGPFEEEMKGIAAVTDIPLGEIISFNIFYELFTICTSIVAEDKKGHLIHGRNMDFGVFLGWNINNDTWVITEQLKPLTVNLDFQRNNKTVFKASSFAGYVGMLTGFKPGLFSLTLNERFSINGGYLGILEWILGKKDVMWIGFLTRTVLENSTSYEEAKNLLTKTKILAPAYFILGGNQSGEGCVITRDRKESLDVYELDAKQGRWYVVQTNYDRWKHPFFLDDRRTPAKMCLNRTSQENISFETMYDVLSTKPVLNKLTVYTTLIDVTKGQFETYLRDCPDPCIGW
How it was run: (§1)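 Human acid ceramidase fluorogenic assay. IC50 taken as the mean of three determinations.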

[2] = Apparent half life in PBS at pH 7.4 at 1 uM at 37 degC after 24 hrs in presence of 10% MeCN by UPLC-MS method; type: physicochemical; settings: read-out: t1/2(app)
How it was run: (§2)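 Compound incubated 24 h at 37 °C in 0.01 M PBS, pH 7.4, containing 10% MeCN.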

[3] = Half life in mouse plasma at 2 uM after 2 hrs by LC/MS-MS method; type: ADME, cell-free
[4] = Half life in rat plasma at 2 uM after 2 hrs by LC/MS-MS method; type: ADME, cell-free
[5] = tested on: Mus musculus; experiment: Antiinflammatory activity in CD1 mouse assessed as inhibition of carrageenan-induced paw edema at 0.5 to 50 ug/paw administered intraplantarly post carrageenan challenge measured over 2 to 48 hrs by plethysmometer; type: functional
How it was run: (§3)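 Male CD1 mice (25-30 g). Paw edema induced by λ-carrageenan (1% w/v in sterile water, 50 µl) injected into the left hind paw. A fresh suspension in 80% sterile saline/10% PEG-400/10% Tween 80 (10 µl per animal) was given by intraplantar injection just after carrageenan, as a single dose of 0.5–50 µg/paw. Edema was read by plethysmometer and heat hyperalgesia by behavioural test, both blind.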

[6] = tested on: Mus musculus; experiment: Analgesic activity in CD1 mouse assessed as inhibition of carrageenan-induced heat hyperalgesia at 0.5 to 50 ug/paw administered intraplantarly post carrageenan challenge measured over 2 to 48 hrs; type: functional; how it was run: as §3
[7] = target: T2, Fatty-acid amide hydrolase 1 (Homo sapiens) (UniProt O00519); experiment: Inhibition of human FAAH1 expressed in HEK293 cells at 10 uM using [3H]anandamide as substrate preincubated for 10 mins followed by substrate addition measured after 30 mins by liquid scintillation counting method relative to control
T2 sequence (whole entry): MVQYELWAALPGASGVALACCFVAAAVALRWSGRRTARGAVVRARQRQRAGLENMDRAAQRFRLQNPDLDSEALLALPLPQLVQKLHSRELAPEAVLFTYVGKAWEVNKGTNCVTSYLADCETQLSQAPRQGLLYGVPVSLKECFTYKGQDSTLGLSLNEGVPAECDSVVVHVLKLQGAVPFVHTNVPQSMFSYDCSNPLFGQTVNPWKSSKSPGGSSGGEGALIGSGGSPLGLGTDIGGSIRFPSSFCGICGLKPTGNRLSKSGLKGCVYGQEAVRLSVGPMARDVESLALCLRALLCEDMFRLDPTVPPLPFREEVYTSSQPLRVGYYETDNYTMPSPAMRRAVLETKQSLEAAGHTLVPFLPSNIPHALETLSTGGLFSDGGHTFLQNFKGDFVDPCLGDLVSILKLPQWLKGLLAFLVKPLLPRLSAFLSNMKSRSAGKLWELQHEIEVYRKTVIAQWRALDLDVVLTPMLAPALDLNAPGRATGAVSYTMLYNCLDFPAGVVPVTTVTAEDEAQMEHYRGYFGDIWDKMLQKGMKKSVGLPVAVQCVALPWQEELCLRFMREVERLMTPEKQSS

[8] = Chemical stability in PBS at pH 7.4 assessed as parent compound remaining at 1 uM at 37 degC after 24 hrs in presence of 10% MeCN by UPLC-MS method; type: physicochemical; settings: read-out: Stability; how it was run: as §2
[9] = organism: Homo sapiens; experiment: Selectivity ratio of IC50 for human acid ceramidase to IC50 for recombinant human spleen NAAA
How it was run: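 Ratio of h-AC IC50 to h-NAAA IC50, each the mean of three determinations in fluorogenic assays. The NAAA was recombinant human enzyme overexpressed in HEK293 cells, purified, then activated for 3 h at 37 °C at pH 4.5 (phosphate/citrate, 3 mM DTT, 0.1% Triton X-100). The NAAA substrate was PAMCA (hexadecanamide of 7-amino-4-methylcoumarin).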

[10] = target: T3, N-acylethanolamine-hydrolyzing acid amidase (Homo sapiens, UniProt Q02083); experiment: Inhibition of recombinant human spleen NAAA expressed in HEK293 cells using PAMCA as substrate preincubated for 10 mins followed by substrate addition measured after 50 mins by fluorescence assay
T3 sequence (Q02083 whole entry): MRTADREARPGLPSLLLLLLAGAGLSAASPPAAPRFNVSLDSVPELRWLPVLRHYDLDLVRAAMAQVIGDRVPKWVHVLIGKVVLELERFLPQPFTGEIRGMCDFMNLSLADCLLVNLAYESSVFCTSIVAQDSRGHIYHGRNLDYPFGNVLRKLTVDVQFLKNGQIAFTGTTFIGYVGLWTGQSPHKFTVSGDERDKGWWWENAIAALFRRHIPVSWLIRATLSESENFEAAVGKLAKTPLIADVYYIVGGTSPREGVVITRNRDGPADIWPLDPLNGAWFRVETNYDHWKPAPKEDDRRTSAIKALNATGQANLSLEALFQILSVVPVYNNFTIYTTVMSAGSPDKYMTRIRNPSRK

[11] = target: T4, Acid ceramidase (Homo sapiens) (UniProt Q13510); experiment: Inhibition of human acid ceramidase expressed in HEK293 cells at 50 uM using N-[(1S,2R)-2-hydroxy-1-(hydroxymethyl)-4-(2-oxochromen-7-yl)-oxybutyl]dodecanamide as substrate preincubated for 10 mins followed by substrate addition measured after 3 hrs by fluorescence assay relative to control; type: cell-based; how it was run: as §1
T4 sequence (whole entry): T1 sequence (Q13510 whole entry)

[12] = tested on: Rattus norvegicus; experiment: Oral bioavailability in Sprague-Dawley rat at 10 mg/kg after 15 to 1440 mins by UPLC/MS analysis; type: ADME, organism-based; settings: in vivo

| SMILES | half-life at 1 µM [2] | half-life at 2 µM [3] | half-life at 2 µM [4] | inhibition [7] | IC50 [10] | also measured |
| --- | --- | --- | --- | --- | --- | --- |
| C[C@H]1[C@H](NC(=O)OCCCCC2CCCCC2)C(=O)N1Oc1ccc(S(C)(=O)=O)cc1 | 727 min | < 5 min | < 5 min | > 50% | – | IC50 [1]: 2020 nM; inhibition [5]: Active; inhibition [6]: Active |
| C[C@H]1[C@H](NC(=O)OCCCCC2CCCCC2)C(=O)N1Oc1ccccc1 | > 1440 min | < 5 min | < 5 min | > 50% | – | IC50 [1]: 300 nM; remaining at 24 h, 1 µM [8]: 63%; Ratio IC50 [9]: 13 |
| C[C@H]1[C@H](NC(=O)OCCCCC2CCCCC2)C(=O)N1OC(C)(C)C | – | – | – | – | > 50000 nM | – |
| CC(=O)N1C[C@H](NC(=O)OCCCCC2CCCCC2)C1=O | – | – | – | – | > 50000 nM | – |
| CON1C[C@@H](NC(=O)OCCCCC2CCCCC2)C1=O | – | – | – | – | 56 nM | – |
| C[C@H]1[C@H](NC(=O)OCCCCC2CCCCC2)C(=O)N1OCCCS(C)(=O)=O | > 1440 min | < 5 min | < 5 min | > 50% | – | inhibition [11]: > 50%; remaining at 24 h, 1 µM [8]: 67%; Ratio IC50 [9]: > 1000 |
| CN1C[C@H](NC(=O)OCCCCC2CCCCC2)C1=O | – | – | – | – | 1980 nM | – |
| CCCCCCCCC(=O)N[C@H]1CNC1=O | – | 130 min | – | – | – | F [12]: 67% |
| CON1C(=O)[C@@H](NC(=O)OCCCCC2CCCCC2)[C@@H]1C | > 1440 min | < 5 min | < 5 min | > 50% | – | inhibition [11]: > 50%; remaining at 24 h, 1 µM [8]: 97% |
| CON1C[C@H](NC(=O)OCCCCC2CCCCC2)C1=O | – | – | – | – | 16 nM | – |
| COC(=O)N1C[C@H](NC(=O)OCCCCC2CCCCC2)C1=O | – | – | – | – | 7180 nM | – |
